What was measured:
[1] = molecular target: Glutamate receptor ionotropic, NMDA 2B (Homo sapiens) (UniProt Q13224); test: Displacement of [3H]ifenprodil from human GluN2B expressed in mouse L(tk-) cell membranes at 1 uM incubated for 120 mins by scintillation counting method relative to control
Summary of the method: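 Competition binding with [³H]ifenprodil on membranes of mouse fibroblast L(tk-) cells stably transfected with dexamethasone-inducible vectors for human GluN1a and human GluN2B; inhibition (%) of radioligand binding recorded at 1 μM test compound.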

[2] = Displacement of [3H]-(+)-MK-801 from NMDA PCP binding site in pig brain cortex membrane at 1 uM incubated for 120 mins by scintillation counting method relative to control; format: cell membranes
[3] = molecular target: Sigma non-opioid intracellular receptor 1 (Cavia porcellus) (UniProt Q60492); test: Displacement of [3H]-(+)pentazocine from sigma-1 receptor in guinea pig brain membranes after 120 mins by scintillation counting method relative to control; format: cell membranes; set-up: concentration or dose not given beside the values
[4] = molecular target: T1, Sigma intracellular receptor 2 (Rattus norvegicus) (UniProt Q5U3Y7); test: Displacement of [3H]-Di-o-tolylguanidine from sigma-2 receptor in rat liver membranes after 120 mins by scintillation counting method relative to control; format: cell membranes; set-up: concentration or dose not given beside the values
T1 sequence (whole entry): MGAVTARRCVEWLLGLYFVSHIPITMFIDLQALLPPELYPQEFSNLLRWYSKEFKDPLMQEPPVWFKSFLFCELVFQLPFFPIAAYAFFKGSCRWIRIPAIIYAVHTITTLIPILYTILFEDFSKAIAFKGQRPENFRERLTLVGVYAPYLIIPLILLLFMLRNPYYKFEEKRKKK

[5] = molecular target: T2, Sigma non-opioid intracellular receptor 1 (Cavia porcellus, UniProt Q60492); test: Displacement of [3H]-(+)pentazocine from sigma-1 receptor in guinea pig brain membranes after 120 mins by scintillation counting method; format: cell membranes
[6] = molecular target: T3, Sigma intracellular receptor 2 (Rattus norvegicus, UniProt Q5U3Y7); test: Displacement of [3H]-Di-o-tolylguanidine from sigma-2 receptor in rat liver membranes after 120 mins by scintillation counting method; format: cell membranes
T3 sequence (Q5U3Y7 whole entry): T1 sequence (whole entry)

[7] = species on record: Cavia porcellus; test: Displacement of [3H]-(+)-MK-801 from NMDA PCP binding site in pig brain cortex membrane at 1 uM incubated for 150 mins by scintillation counting method relative to control; format: cell membranes
[8] = molecular target: T2, Sigma non-opioid intracellular receptor 1; test: Displacement of [3H]-(+)pentazocine from sigma-1 receptor in guinea pig brain membranes after 180 mins by scintillation counting method; format: cell membranes
[9] = molecular target: T3, Sigma intracellular receptor 2; test: Displacement of [3H]-Di-o-tolylguanidine from sigma-2 receptor in rat liver membranes after 180 mins by scintillation counting method; format: cell membranes
[10] = molecular target: Glutamate receptor ionotropic, NMDA 2B (Homo sapiens, UniProt Q05586+Q13224); test: Displacement of [3H]ifenprodil from human GluN2B expressed in mouse L(tk-) cell membranes co-expressing GluN1a incubated for 120 mins by scintillation counting method
Sequence of Glutamate receptor ionotropic, NMDA 2B (Q13224 whole entry, one chain of several): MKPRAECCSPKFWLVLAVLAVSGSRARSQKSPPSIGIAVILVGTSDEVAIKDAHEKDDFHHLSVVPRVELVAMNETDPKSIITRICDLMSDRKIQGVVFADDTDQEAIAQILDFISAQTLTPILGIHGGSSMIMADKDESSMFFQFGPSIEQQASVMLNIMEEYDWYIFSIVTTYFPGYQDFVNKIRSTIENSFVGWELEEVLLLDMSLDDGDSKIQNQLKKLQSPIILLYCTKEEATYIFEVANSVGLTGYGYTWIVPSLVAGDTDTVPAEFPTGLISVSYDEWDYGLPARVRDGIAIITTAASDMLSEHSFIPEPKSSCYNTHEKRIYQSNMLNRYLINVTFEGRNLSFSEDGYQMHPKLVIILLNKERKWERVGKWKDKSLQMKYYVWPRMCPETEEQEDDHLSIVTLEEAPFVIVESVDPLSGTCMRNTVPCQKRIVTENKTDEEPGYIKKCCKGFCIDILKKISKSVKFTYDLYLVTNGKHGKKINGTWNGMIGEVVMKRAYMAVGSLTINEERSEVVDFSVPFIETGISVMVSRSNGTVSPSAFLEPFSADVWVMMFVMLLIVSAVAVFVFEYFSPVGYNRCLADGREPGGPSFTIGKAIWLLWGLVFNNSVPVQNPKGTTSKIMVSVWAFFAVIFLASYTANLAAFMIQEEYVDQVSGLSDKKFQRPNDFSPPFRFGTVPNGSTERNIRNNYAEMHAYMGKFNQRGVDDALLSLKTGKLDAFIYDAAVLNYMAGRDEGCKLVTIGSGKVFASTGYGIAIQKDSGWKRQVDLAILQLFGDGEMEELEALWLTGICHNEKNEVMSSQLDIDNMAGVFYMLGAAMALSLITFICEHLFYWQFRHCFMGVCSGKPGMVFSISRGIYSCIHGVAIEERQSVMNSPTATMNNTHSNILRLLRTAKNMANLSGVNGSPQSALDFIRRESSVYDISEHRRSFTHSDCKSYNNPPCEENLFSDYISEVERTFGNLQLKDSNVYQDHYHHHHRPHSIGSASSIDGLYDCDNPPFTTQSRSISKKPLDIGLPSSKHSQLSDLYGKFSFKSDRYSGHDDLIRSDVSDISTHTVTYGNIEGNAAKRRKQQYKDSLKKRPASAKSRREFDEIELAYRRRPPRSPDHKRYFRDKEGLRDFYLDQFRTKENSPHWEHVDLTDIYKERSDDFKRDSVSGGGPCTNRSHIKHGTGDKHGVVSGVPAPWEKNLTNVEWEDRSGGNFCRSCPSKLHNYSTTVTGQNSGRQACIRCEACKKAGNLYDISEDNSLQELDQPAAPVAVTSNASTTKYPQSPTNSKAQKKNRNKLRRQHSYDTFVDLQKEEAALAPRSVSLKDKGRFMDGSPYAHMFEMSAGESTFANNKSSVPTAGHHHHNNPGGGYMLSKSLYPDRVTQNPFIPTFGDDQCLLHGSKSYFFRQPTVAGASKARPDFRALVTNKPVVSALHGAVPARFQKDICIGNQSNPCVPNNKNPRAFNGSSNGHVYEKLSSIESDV

Sequence of Sigma non-opioid intracellular receptor 1 (Cavia porcellus) (Q60492 whole entry): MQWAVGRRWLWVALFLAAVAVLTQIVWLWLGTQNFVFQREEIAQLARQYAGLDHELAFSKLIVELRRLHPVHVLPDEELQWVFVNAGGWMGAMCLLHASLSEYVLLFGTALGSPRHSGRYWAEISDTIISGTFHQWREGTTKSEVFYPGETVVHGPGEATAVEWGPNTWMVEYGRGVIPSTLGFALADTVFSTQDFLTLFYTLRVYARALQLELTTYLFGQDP
T2 sequence (Q60492 whole entry): as above
Sequence of Glutamate receptor ionotropic, NMDA 2B (Homo sapiens) (Q13224 27-1484 limits assumed): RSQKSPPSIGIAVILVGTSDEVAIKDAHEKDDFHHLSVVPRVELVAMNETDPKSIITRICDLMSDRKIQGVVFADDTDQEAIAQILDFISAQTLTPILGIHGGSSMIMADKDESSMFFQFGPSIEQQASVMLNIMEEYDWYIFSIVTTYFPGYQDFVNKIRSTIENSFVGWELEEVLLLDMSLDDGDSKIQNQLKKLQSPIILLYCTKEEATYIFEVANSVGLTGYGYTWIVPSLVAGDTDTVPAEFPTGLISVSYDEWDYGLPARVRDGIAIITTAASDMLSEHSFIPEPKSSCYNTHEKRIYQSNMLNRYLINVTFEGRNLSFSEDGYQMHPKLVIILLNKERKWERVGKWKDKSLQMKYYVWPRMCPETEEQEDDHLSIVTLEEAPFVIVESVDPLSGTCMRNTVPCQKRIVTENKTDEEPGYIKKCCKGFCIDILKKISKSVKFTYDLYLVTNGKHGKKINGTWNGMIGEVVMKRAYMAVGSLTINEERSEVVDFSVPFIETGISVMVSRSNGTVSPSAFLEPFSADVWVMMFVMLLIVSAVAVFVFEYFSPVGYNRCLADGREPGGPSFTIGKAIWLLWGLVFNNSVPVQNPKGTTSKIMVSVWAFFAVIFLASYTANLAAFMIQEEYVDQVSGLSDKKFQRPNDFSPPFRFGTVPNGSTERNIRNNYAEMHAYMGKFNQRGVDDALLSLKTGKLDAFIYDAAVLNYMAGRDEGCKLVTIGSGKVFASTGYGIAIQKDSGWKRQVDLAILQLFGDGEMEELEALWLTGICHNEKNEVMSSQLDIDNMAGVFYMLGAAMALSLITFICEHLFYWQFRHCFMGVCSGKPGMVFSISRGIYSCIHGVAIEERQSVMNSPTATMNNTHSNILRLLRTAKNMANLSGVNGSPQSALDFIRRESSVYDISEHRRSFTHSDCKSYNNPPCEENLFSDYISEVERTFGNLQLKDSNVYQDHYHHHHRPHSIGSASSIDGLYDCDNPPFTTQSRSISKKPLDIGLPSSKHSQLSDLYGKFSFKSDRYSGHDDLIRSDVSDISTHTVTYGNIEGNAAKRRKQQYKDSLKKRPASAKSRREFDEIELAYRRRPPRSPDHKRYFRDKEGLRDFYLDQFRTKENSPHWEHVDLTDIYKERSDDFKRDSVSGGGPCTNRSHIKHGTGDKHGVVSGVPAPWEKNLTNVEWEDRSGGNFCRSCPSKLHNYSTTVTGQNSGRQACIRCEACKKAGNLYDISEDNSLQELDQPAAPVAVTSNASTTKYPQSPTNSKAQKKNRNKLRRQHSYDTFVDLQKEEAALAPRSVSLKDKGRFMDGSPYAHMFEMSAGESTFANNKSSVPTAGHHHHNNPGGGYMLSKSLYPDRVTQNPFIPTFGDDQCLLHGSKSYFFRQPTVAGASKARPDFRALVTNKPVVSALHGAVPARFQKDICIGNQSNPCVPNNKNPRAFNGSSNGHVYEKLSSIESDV

SMILES | inhibition [1] [%] | inhibition [2] [%] | inhibition [3] [%] | inhibition [4] [%] | Ki [5] [nM] | Ki [6] [nM] | inhibition [7] [%] | Ki [8] [nM] | Ki [9] [nM] | Ki [10] [nM]
COc1ccc2c(c1)CCN(CCCCc1ccccc1OCCF)CC2O (centres undefined) | 19 | 0 |  |  | 715 | 593 |  |  |  | 
COc1ccc2c(c1)CCN(CCCCc1ccccc1)CC2O (centres undefined) |  |  |  |  |  |  | 25 | 211 | 96 | 
Oc1ccc2c(c1)CCN(CCCCc1ccc(OCCF)cc1)CC2O (centres undefined) |  | 0 |  |  | 705 | 79 |  |  |  | 193
OC1CN(CCC#Cc2ccc(OCCF)cc2)CCc2cc(OCc3ccccc3)ccc21 (centres undefined) | 0 | 0 | 0 | 12 |  |  |  |  |  | 
COc1ccc2c(c1)CCN(CCCC#Cc1ccccc1)CC2O (centres undefined) |  | 9 |  |  | 164 | 878 |  |  |  | 460
COc1ccc2c(c1)CCN(CCCCc1cccs1)CC2O (centres undefined) | 20 | 0 |  |  | 340 | 562 |  |  |  | 
COc1ccc2c(c1)CCN(CCCCc1cccnc1)CC2O (centres undefined) | 0 | 0 |  |  | 274 | 397 |  |  |  | 
COc1ccc2c(c1)CCN(CCCCc1cn(CCF)nn1)CC2O (centres undefined) | 0 | 0 | 28 | 0 |  |  |  |  |  | 

More lines, now with the values ahead:

inhibition [1] [%] | inhibition [2] [%] | inhibition [3] [%] | inhibition [4] [%] | Ki [5] [nM] | Ki [6] [nM] | inhibition [7] [%] | Ki [8] [nM] | Ki [9] [nM] | Ki [10] [nM] | SMILES
4 | 4 | 31 | 22 |  |  |  |  |  |  | COc1ccc2c(c1)CCN(CCC#Cc1ccccc1OCCF)CC2O (centres undefined)
3 | 0 |  | 12 | 701 |  |  |  |  |  | COc1ccc2c(c1)CCN(CCC#Cc1ccc(OCCF)cc1)CC2O (centres undefined)
3 | 0 | 9 | 23 |  |  |  |  |  |  | COc1ccc2c(c1)CCN(CCC#Cc1cccc(OCCF)c1)CC2O (centres undefined)
0 | 0 | 0 | 0 |  |  |  |  |  |  | COc1ccc2c(c1)CCN(CCC#Cc1nccs1)CC2O (centres undefined)
13 | 0 | 21 | 20 |  |  |  |  |  |  | COc1ccc2c(c1)CCN(CCC#Cc1cccs1)CC2O (centres undefined)
1 | 0 | 5 | 9 |  |  |  |  |  |  | COc1ccc2c(c1)CCN(CCC#Cc1cccnc1)CC2O (centres undefined)
18 | 15 |  | 15 | 565 |  |  |  |  |  | COc1ccc2c(c1)CCN(CCC#Cc1ccccc1)CC2O (centres undefined)
